According to ChEMBL document CHEMBL1138647, “Carbonic anhydrase inhibitors. Design of anticonvulsant sulfonamides incorporating indane moieties” (Bioorg Med Chem Lett, 2004):

These molecules were tested on Mus musculus (assay: Percent of mice (n=8) protected against seizures induced by a maximal electroshock (50mA,0.2s) after 30 mg/kg compound was injected intraperitoneally). Settings: route intraperitoneal.
Format: functional
Outline: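 Mice, n = 8 per group, received 30mg/kg ip 3h before a maximal electroshock (50mA, 0.2s). The read-out was the percentage of animals protected against the induced seizures.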

Question: How did the Protected mice turn out when `CC(=O)NC1Cc2ccc(S(=O)(=O)O)cc2C1.O` (centres undefined) was run?
Answer: 0%

Question: With `CC(=O)NC1Cc2ccc(S(N)(=O)=O)cc2C1` (centres undefined) as the molecule, how does the Protected mice read?
Answer: 38%

Question: For `NS(=O)(=O)c1ccc2c(c1)CC(NC(=O)c1ccc(Cl)cc1)C2` (centres undefined), which Protected mice is on record?
Answer: 31%

Question: Which Protected mice does the source give for `NC1Cc2ccc(S(=O)(=O)O)cc2C1` (centres undefined) here?
Answer: 0%

Question: For `Cl.NC1Cc2ccc(S(N)(=O)=O)cc2C1` (centres undefined), which Protected mice is on record?
Answer: 0%

Question: For `COc1ccc(Cl)cc1C(=O)NC1Cc2ccc(S(N)(=O)=O)cc2C1.O` (centres undefined), which Protected mice is on record?
Answer: 38%

Question: With `CC(=O)/N=c1/sc(S(N)(=O)=O)nn1C` [METHAZOLAMIDE] as the molecule, how does the Protected mice read?
Answer: 100%

Question: How did the Protected mice turn out when `NS(=O)(=O)c1ccc2c(c1)CC(NC(=O)c1c(F)c(F)c(F)c(F)c1F)C2` (centres undefined) was run?
Answer: 38%

Question: Which Protected mice does the source give for `NS(=O)(=O)c1ccc2c(c1)CC(NC(=O)c1c(F)c(F)cc(F)c1F)C2` (centres undefined) here?
Answer: 13%
